# High-throughput results (PubChem)
# CDK5 p35 inh – blocks human CDK5/p35 kinase activity | Recombinant CDK5/p35, ADP-Glo luminescence, 60 min | inhibition, % at 10 µM | Q00535+Q15078 | 0.01% of 330,000 active | AID 488839;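 active means highest replicate inhibition of at least 50% and at least 75% of replicates reaching 50%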;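 further: plate controls were DMSO neutral control for no effect and GW8510 at 10 µM for full effect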
# GSK3 alpha inh – blocks human GSK-3 alpha kinase | inhibition, % at 10 µM | 0.1% of 320,000 active | ADP-Glo luminescence, 60 min | P49840;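 active means more than half of replicates show inhibition above 20%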;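 further: GST-tagged GSK-3 alpha with peptide substrate and 25 µM ATP; 0% = DMSO neutral wells and 100% = GW8510 positive control wells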
# SR-BI DiI inh – blocks mouse SR-BI lipid uptake from DiI-HDL | Q61009 | ldlA[mSR-BI] CHO cells, DiI-HDL uptake fluorescence, 3 h | inhibition, % at 12.5 µM | 0.96% of 320,000 active;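 active means mean replicate inhibition of at least 70% and a set share of replicates each scoring 70 or more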;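 further: 0% = median of neutral control wells and 100% = median of positive control wells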
# Target sequence (Q61009 whole entry, looked up): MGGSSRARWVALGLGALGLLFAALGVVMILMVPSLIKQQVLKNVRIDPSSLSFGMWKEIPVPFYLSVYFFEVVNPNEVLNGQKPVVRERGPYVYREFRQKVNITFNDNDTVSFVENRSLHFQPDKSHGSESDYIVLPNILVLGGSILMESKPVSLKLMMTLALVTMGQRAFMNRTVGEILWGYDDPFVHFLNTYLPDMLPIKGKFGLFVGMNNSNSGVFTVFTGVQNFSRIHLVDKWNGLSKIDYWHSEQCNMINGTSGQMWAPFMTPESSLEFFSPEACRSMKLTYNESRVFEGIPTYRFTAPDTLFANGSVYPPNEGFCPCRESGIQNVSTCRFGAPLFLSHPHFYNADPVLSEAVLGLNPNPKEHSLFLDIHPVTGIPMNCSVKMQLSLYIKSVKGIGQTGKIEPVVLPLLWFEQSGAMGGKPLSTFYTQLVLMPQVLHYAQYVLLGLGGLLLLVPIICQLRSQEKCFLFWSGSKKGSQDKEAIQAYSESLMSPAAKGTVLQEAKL
# GSK3beta inhib – human GSK3beta kinase inhibition; P49841; activity score (negative = inhibition), % at 10 µM; 0.038% of 300,000 active; GST-GSK3beta kinase, ADP-Glo luminescence, 60 min; stronger effect = lower value;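 active means more than half of replicate wells score below -50%, meaning over 50% inhibition versus plate controls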;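 further: 0% = median DMSO wells and -100% = median GW8510 positive control wells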
#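 Test system – GST-tagged human GSK3beta kinase, cell-free · Incubation – 60 min enzyme reaction, room temperature · Signal – ADP-Glo luminescence · Also added – peptide substrate and ATP at 25 µM · Controls – DMSO neutral wells and GW8510 at 20 µM as positive · Buffer or medium – Tris/MgCl2 kinase buffer · Measure – Luminescence-derived activity versus plate DMSO and GW8510 wells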
# SR-BI uptake up – activators of SR-BI mediated HDL lipid uptake. CHO ldlA[mSR-BI] cells, DiI-HDL uptake fluorescence, 3 h; 100 = double the neutral-control signal. activation, % at 12.5 µM. 0.096% of 320,000 active;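 active means mean replicate activation of at least 60% and every replicate at or above 60%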;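 further: 0% = median plate neutral-control signal and 100% = twice that signal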
#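 System: CHO ldlA[mSR-BI] cells / Medium: HEPES-buffered (25 mM, pH 7.4) F12 plus 0.5% BSA / Probe or stimulus: labelled HDL, 10 µg/mL / Doses: single compound concentration, delivered by pin transfer / Schedule: 3 h, 37 °C / Measured by: DiI fluorescence, bottom read / Measure: cell-associated DiI fluorescence as measure of HDL uptake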
# * = called active by the depositor; i = inactive; · = not tested or not shown. The list is not random: actives were taken first. Their share in the collection is about 1.1%.
SMILES,CDK5 p35 inh,GSK3 alpha inh,SR-BI DiI inh,GSK3beta inhib,SR-BI uptake up
Nc1nc(Nc2ccccc2F)sc1C(=O)c1ccccc1,15.8,63.6*,·,-35.1,·
Cc1ccc2c(c1)c1c3n2CC(=C2C(=O)OC(C)(C)OC2=O)NC3CCC1 (configuration not stated),-0.1,-1.6,78.2*,-1.7,-78.2
CCc1ccc(OCC(=O)Nc2ccc(N3CCN(C(=O)c4ccccc4)CC3)cc2)cc1,-0.2,0.8,45.0,1.9,-45.0
CCC(=O)NC(=S)Nc1cccc(NC(=O)c2ccc(Cl)cc2Cl)c1,-0.5,-2.4,80.8*,1.0,-80.8
Cc1ccc(Nc2nc(-c3sc(NC(=O)c4ccc([N+](=O)[O-])cc4)nc3C)cs2)cc1,·,-0.7,·,-4.3,·
Cc1ccccc1NC(=O)NCCc1nc2ccccc2[nH]1,-0.2,2.7,-1.3,3.4,1.2
Cc1ccc(/C=C/C(=O)Nc2ccc(Oc3ccccc3)cc2)o1,0.0,1.0,23.7,-21.2,-23.7
CCC(=O)NC(=S)Nc1cccc(NC(=O)CC)c1,2.2,6.3,8.5,-2.3,-8.5
Cc1cccc(NC(=O)c2ccc(N(C)C3CCCCC3)c([N+](=O)[O-])c2)n1,0.7,-2.6,85.5*,0.3,-85.5
CCN(CC)S(=O)(=O)c1ccc2c(c1)nc(CCC(=O)Nc1ccc(N3CCOCC3)cc1)n2C,1.3,-2.0,51.7,-0.2,-51.7
Cc1ccc(S(=O)(=O)CCSc2n[nH]c(=O)n2-c2ccc3c(c2)OCCO3)cc1,0.9,76.8*,·,-28.9,·
COC(=O)CSc1ncnc2c1sc1nc3c(cc12)COC(C)(C)C3,-2.9,45.3,-27.6,-0.7,27.6
CN(C)c1ccc(/C=N/NC(=O)C(=O)/C=C2\NC3(CCCC3)Cc3ccccc32)cc1,1.2,0.7,94.0*,-0.2,-94.0
CCN(CC)c1ccc(/C=C2\CCC(/C=N/NC(=O)c3ccc(=O)n(C)c3)=C2N2CCOCC2)cc1,1.6,2.8,99.6*,0.6,-99.6
C/C(=N\NC(=O)c1c(Cl)cnn1C)c1cccc(NC(=O)c2ccc(C)cc2)c1,1.2,-1.6,84.8*,2.6,-84.8
Cc1cc(C)cc(NC(=S)N=Nc2c(O)n(C)c3ccc(S(=O)(=O)N4CCOCC4)cc23)c1,-0.2,-4.8,86.6*,0.5,-86.6
COc1ccc(/C(C)=N/NC(=O)c2ccc(CSc3cccc4cccnc34)cc2)cc1OC,-1.1,-0.2,90.1*,0.4,-90.1
O=C1Nc2ccc(Br)cc2/C1=C/C(=O)c1ccc2c(c1)OCO2,-0.4,-4.3,75.0*,3.9,-75.0
CC1(C)C(c2ccccc2)=NC(c2ccc(Br)cc2)N1O (configuration not stated),0.5,0.2,17.2,0.7,-17.2
O=[N+]([O-])c1ccc(-c2c(-c3ccccc3)ncc3cc(F)ccc23)cc1,-0.5,1.9,86.5*,·,-86.5
COC(=O)c1c(-c2ccsc2)sc2ccc(-c3cc(OC)c(OC)c(OC)c3)cc12,0.2,-2.5,74.8*,·,-74.7
Cc1ccc(C(=O)Nc2cc(C(F)(F)F)ccc2N2CCCCC2)cc1[N+](=O)[O-],-0.4,0.3,20.8,2.4,-20.8
CCCCn1c(N)c(N(CC(C)C)C(=O)CSc2nn(-c3ccc(F)cc3)c(=S)s2)c(=O)[nH]c1=O,0.9,·,67.2,·,-67.2
CCc1ccc(CNC(=O)c2ccc(NC(=O)C3=CSCCO3)cc2)cc1,0.8,-3.2,6.5,1.0,-6.5
O=C1c2ccccc2NC(c2ccco2)N1/N=C/c1ccco1 (configuration not stated),0.4,0.5,-13.3,1.1,13.3
SMILES,CDK5 p35 inh,GSK3 alpha inh,SR-BI DiI inh,GSK3beta inhib,SR-BI uptake up
COc1ccccc1C(=O)NCCCCNC(=O)c1ccccc1OC,-2.1,-7.3,7.4,-3.8,-7.4
Cc1ccc(NC2=Nc3ccccc3N3C2=Nc2c(c(C)nn2-c2ccccc2)C3c2ccc(O)c(O)c2)cc1 (configuration not stated),-4.1,·,119.3*,·,-119.3
Cc1cccc(C)c1Nc1c(-c2ccccn2)nc2ccccn12,-5.6,-3.2,13.9,1.1,-13.9
N=C(c1cccc([N+](=O)[O-])c1)N1CCCCC1,2.5,-1.7,-8.1,4.5,8.1
Cc1ccc2[nH]c(C(=O)N/N=C/c3ccccc3O)c(C)c2c1,1.5,-0.4,132.1*,-2.5,-132.1
O=C1C(=O)N(Cc2cccnc2)C(c2cccc([N+](=O)[O-])c2)/C1=C(/O)c1ccc2c(c1)OCO2 (configuration not stated),-1.0,-0.8,-11.2,1.2,11.2
COc1ccc(-c2nc(NC(C)=O)sc2-c2ccccc2)cc1,-0.4,-6.5,67.8,-0.1,-67.8
CCOC(=O)c1c(Nc2ccc(Cl)cc2)sc(/C=C2\C=Nc3ccccc32)c1O,-1.6,-1.7,90.8*,0.6,-90.8
O=C(Nc1ccc([N+](=O)[O-])cn1)c1cc(-c2cccc(Cl)c2)nc2ccccc12,1.2,0.2,77.1*,2.9,-77.1
CSc1nc(NCC(C)O)c2c3c(sc2n1)CN(C)CC3 (configuration not stated),2.4,48.4,-25.5,-54.4*,25.5
COC(=O)c1[nH]c2ccc(C)cc2c1NC(=O)Nc1ccccc1OC,-2.1,3.7,79.6*,-1.6,-79.6
COc1ccccc1/C=N/NC(=O)c1c(-c2ccccc2)noc1C,0.0,-1.6,·,-2.0,·
COc1ccc(C(=O)c2cnc3cc4c(cc3c2C)OCO4)cc1,-0.7,1.1,19.2,-6.5,-19.3
COc1ccccc1CNC(=O)COc1ccc(C)cc1,2.1,-1.7,i,-0.2,718.1*
Cc1ccccc1C(=O)NNC(=O)C12CC3CC(CC(C3)C1)C2,-1.0,-0.2,8.5,-3.6,-8.5
CCOC(=O)c1c(C(F)(F)F)cc(-c2ccc(F)cc2)nc1C,0.0,0.7,30.0,0.5,-30.0
Cn1nc(-c2ccc(Cl)cc2)c2cc(C(=O)NCCN3CCOCC3)sc21,-2.5,4.1,86.3*,0.1,-86.3
CCn1c(=O)c2cc(C(=O)NC(C)C)sc2c2ccccc21,-1.0,2.5,56.6,0.2,-56.6
Cc1ccc(S(=O)(=O)N2CCCCC2)cc1NC(=O)c1cnccn1,0.9,·,-1.1,·,1.1
Cc1nn(-c2ccccc2)c2c1C(c1ccc(O)c(O)c1)N1C(=N2)C(Nc2ccccc2)=Nc2ccccc21 (configuration not stated),1.7,·,17.1,2.8,-17.1
Cc1ccc(C)c(S(=O)(=O)Nc2ccc(C(=O)NCCc3ccccn3)cc2)c1,1.9,-2.4,19.7,-2.8,-19.7
Cc1cc(C)nc(N/N=C/C2=C(N3CCOCC3)C(=C/c3ccccc3)/CC2)n1,2.8,0.0,90.4*,0.0,-90.4
CNC(=O)N(C1=NCCCCC1)c1ccc(Br)cc1,-0.5,-0.6,-4.2,1.7,4.2
CC(C)NC(=O)Nc1n[nH]c(Nc2ccc(Cl)cc2)n1,9.7,52.4*,-1.1,0.6,1.1
COc1ccc(CNC(=O)C2CCN(C(=O)c3csc(Nc4ccc(C)cc4)n3)CC2)cc1,-0.2,-0.7,·,2.1,·
CCCC(=O)Nc1ccc(C(=O)Nc2cc(C(F)(F)F)ccc2Cl)cc1,1.2,6.3,73.9*,0.0,-73.9
